Results taken from ChEMBL document CHEMBL4513216, “Probing the Open Global Health Chemical Diversity Library for Multistage-Active Starting Points for Next-Generation Antimalarials” (ACS Infect Dis, 2020).

Assay: Toxicity liver stage against HepG2, at 10uM
Type: cell-based
Parameters: test concentration 10 uM, cell line HepG2-A16-CD81EGFP
Settings: human, HepG2-A16-CD81EGFP cells; read-out: INHIBITION
How it was run: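 Uninfected HepG2-A16-CD81EGFP cells, 3 × 10^3 per well, 1536-well, plated on prespotted compound at 10 μM final, parasite-free screening media added to match infected plates; puromycin 10 μM positive, DMSO 0.5% negative; run in parallel with 48 h PbLuc assay at 37 °C, 5% CO2; viability by CellTiter-Glo luminescence, normalized to controls.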

In order of rising cytotoxicity at 10 µM:
1. CO[C@H]1CN(Cc2ccc(C)o2)[C@@H]2CCCO[C@H]12  -144%
2. CCCS(=O)(=O)N1C[C@@H](c2nc(C)no2)C[C@H]2OCC[C@H]21  -130%
3. COCC(=O)N1CCC2(CC1)COC(COCc1ccccn1)C2 (stereo not given)  -128%
4. CN1C[C@@H]2CN(C(=O)C3CCOC3)C[C@@H]2C1=O (stereo not given in full)  -127%
5. Cn1cc(CN2C[C@@H]3COC[C@]3(COCC3CC3)C2)cn1  -112%
6. CCN(C(=O)c1ccc2nnc(C3CCN(S(C)(=O)=O)C3)n2c1)C(C)C (stereo not given)  -110%
7. CN(C)CC(=O)N1CCc2sc(C(=O)N3CCN(C)CC3)cc21  -104%
8. COC(=O)CSc1nnc2[nH]c(=O)c3c(n12)CCCC3  -99.8%
9. Cc1ncsc1C(=O)N1CCn2nc(CN3CCSCC3)cc2C1  -51%
10. CN(C)C(=O)C1CN(Cc2cccs2)CCN(S(C)(=O)=O)C1 (stereo not given)  -33.1%
11. Cc1ccnn1CCC(=O)N1CCC(c2cnccn2)CC1  -26.1%
12. CN1CCOC(C)(C(=O)N2CCN(C3CCCC3)CC2)C1 (stereo not given)  -25.8%
13. COc1ccc(CN(C)[C@@H]2CN(C(=O)c3cccn3C)C[C@H]2O)cc1  -21.5%
14. Cn1cc(NC(=O)c2cc[nH]n2)cc(Cl)c1=O  -18.3%
15. CCNC(=O)C1CCN(c2cc(-c3ccccc3)nc3ccnn23)C1 (stereo not given)  -16.9%
16. Cc1ccc([C@@]2(O)CC[C@@H]3CN(S(=O)(=O)c4cn(C)nc4C)C[C@@H]32)cc1  -16.2%
17. Cc1ccc(S(=O)(=O)N2CCC(c3n[nH]cc3C)C2)cc1 (stereo not given)  -14.3%
18. O=C(CCc1ccc(-n2cnnn2)cc1)Nc1ccncc1  -11.2%
19. CCn1nccc1S(=O)(=O)N1CCC2(CCCN(C(C)C)C2=O)C1 (stereo not given)  -10.9%
20. COc1ccc(N2CCC(N3C[C@H](NC(C)=O)[C@@H](C(C)C)C3)CC2)cc1  -9.92%
21. CN(C)c1cccc(C(=O)Nc2cnn(Cc3ccncc3)c2)c1  -9.19%
22. CCN1CCOC(CNCc2ccccn2)C1 (stereo not given)  -9.09%
23. COc1cccc(-c2cc(C3=NC(=CN4CCN(C)CC4)NO3)[nH]n2)c1  -7.54%
24. O=C1[C@@H]2CC[C@@H](CN(C3CCOCC3)C2)N1Cc1cscn1  -7.15%
25. Cc1nn(C)c2nc(N3CCCCC3c3cccnc3)sc12 (stereo not given)  -6.9%
26. CN(Cc1ccsc1)C(=O)c1cc2c([nH]c1=O)CCCC2=O  -6.88%
27. COc1ccc(S(=O)(=O)NC(=O)C(C)OC)c(OC)c1 (stereo not given)  -6.67%
28. Cc1cc(C)cc(OCC(=O)NC2CCN(S(C)(=O)=O)CC2)c1  -5.72%
29. CN(C)CCO[C@H]1CN(Cc2ccc3c(c2)OCO3)[C@@H]2COC[C@H]12  -5.5%
30. Cc1nc(N2CCN(C(=O)c3ccc(O)cc3)CC2)c2cnn(C)c2n1  -4.91%
31. COC(C)c1cccc(NCc2ccsc2)c1 (stereo not given)  -4.53%
32. CS(=O)(=O)NCc1cnc2n1CCN(Cc1ccoc1)CC2  -4.1%
33. c1ccc(Cn2cc(CNCC3CCCN3c3cccnn3)cn2)cc1 (stereo not given)  -4.03%
34. Cn1ccnc1CN1CCC2(CC1)CN(Cc1ccccc1)C(=O)CO2  -3.99%
35. Cc1cnc(CN2CCOC(Cn3nc(C)cc3C)C2)cn1 (stereo not given)  -2.81%
36. COCc1nnc2n1CCN(Cc1ccoc1)C2  -2.56%
37. Cn1c(=NC(=O)CSCC(=O)Nc2nccs2)sc2ccccc21  -1.81%
38. NC(=O)c1c(NC(=O)CCCC(=O)O)sc2c1CCc1ccccc1-2  -1.25%
39. COc1ccc(OC)c(S(=O)(=O)NC(=O)C(C)OC)c1 (stereo not given)  -1.2%
40. Cc1noc2nc3c(c(C(=O)/N=c4\[nH]ncs4)c12)CCC3  -0.493%
41. Cc1ccc(CN(C)C(=O)NCC(C)(C)NS(C)(=O)=O)s1  -0.422%
42. Cn1ccnc1C(NCc1ccccc1)c1ccc(F)cc1 (stereo not given)  0.573%
43. CN(C)Cc1cnc(C2CCN(C(=O)c3ccccc3F)C2)[nH]1 (stereo not given)  0.578%
44. OC1(CN2CCCC2)COCCN(c2noc(-c3ccccc3)n2)C1 (stereo not given)  0.726%
45. CN(Cc1ccccn1)C1CC2(CCN(Cc3cccnc3)CC2)C1  0.925%
46. OCCN1CCC2(CC1)CC(NCc1ccccn1)c1ccccc1O2 (stereo not given)  0.98%
47. c1cncc(CN2CCc3c(CNc4nccs4)n[nH]c3C2)c1  1.04%
48. CS(=O)(=O)N1C[C@H]2CCC[C@@]2(COc2ccccn2)C1  1.13%
49. Cc1ccc(Cl)cc1-n1nnnc1C1(N2CCCC2)CCCC1  1.18%
50. Cc1nc(N)cc(C2(C)CCCNC2)n1 (stereo not given)  1.36%
51. Cc1cc(NC(C)Cn2cccn2)n2nccc2n1 (stereo not given)  1.99%
52. OCC1N(Cc2ccco2)C2CCC1(O)CC2 (stereo not given)  3.1%
53. Cc1noc(C)c1C(C)C(=O)N1CCCN(C)c2ccc(Cl)cc21 (stereo not given)  3.89%
54. O=C(Cc1ccccn1)N1CCN2C[C@H](Oc3cccc(F)c3)C[C@H]2C1  3.94%
55. CN(C)CCN1CCC2(CCCN(C(=O)C3CCC3)C2)CC1  4.38%
56. Fc1cnc(N2CCCn3c(nnc3Cn3cccn3)C2)nc1  4.53%
57. CCOC1CC2(CCN(Cc3cnn(C)c3)CC2)c2ccc(C)cc21 (stereo not given)  4.62%
58. COc1ccc(CNC(=O)Cc2csc(C(C)=O)c2)cc1  4.95%
59. c1ccc(CCN2CCN(c3ncnc4[nH]ccc34)CC2)cc1  5.09%
60. OCC1CCCCN1Cc1nc(Cc2ccccc2)no1 (stereo not given)  5.13%
61. O=C(NCCc1nncn1C1CC1)C1(c2ccccc2)CCC1  5.36%
62. CN1CCC(N(Cc2ccccc2)C(=O)c2ccn3cncc3c2)CC1  5.68%
63. O=C(CCCn1cccn1)N1C[C@@H](O)[C@H](Oc2cccc(F)c2)C1  5.75%
64. O=S(=O)(C1CC1)N1CC[C@@H]2[C@@H]1CCN2Cc1cccs1  5.77%
65. CCc1ccc(C(=O)Nc2cc(N3CCNC3=O)ccc2Cl)o1  6.03%
66. Cc1nc(C(=O)N2CCN(c3ncccn3)[C@@H]3CS(=O)(=O)C[C@@H]32)cs1  6.12%
67. COc1cc(NCCNC(=O)c2ccc3[nH]ccc3c2)cc(OC)c1  6.44%
68. CCOc1cccnc1C(=O)N1CCC(c2ccccc2OC)C1 (stereo not given)  7.71%
69. CN(Cc1csc(-c2cnn(C)c2)n1)CC1CCN(CCO)CC1  7.77%
70. CCC[C@H]1CN(Cc2ccc(N(C)C)nc2)C[C@@H]1NC(=O)CSC  7.78%
71. Cc1cc2nc(C(C)C)cc(N(C)CC3CCCN3C)n2n1 (stereo not given)  8.49%
72. CN(Cc1ccc([S+](C)[O-])cc1)c1ccc(Cl)cn1 (stereo not given)  8.97%
73. O=C(NC1CC(=O)N(C2CC2)C1)c1ccc(Cl)s1 (stereo not given)  9.05%
74. O=C(c1ccc(-c2ccccc2)[nH]c1=O)N1CCN(C2CC2)CC1  9.8%
75. CCC(C)NC(=O)CS(=O)(=O)Cc1cc(Cl)ccc1OC (stereo not given)  10.8%
76. Cc1ccccc1N1CCN(C(=O)c2ncc(F)cc2F)C(C)C1 (stereo not given)  11.4%
77. COCCCN(Cc1ccccn1)S(=O)(=O)N(C)C  12%
78. CCOc1ccc(CCC(=O)N2CC[C@H]3C(=O)NCCO[C@H]3C2)cc1  12.1%
79. Cc1cccc(C(=O)N2CCn3cnc(COCC4CC4)c3C2)c1  14%
80. COc1cccc2c1N(CC(=O)Nc1ccc(Cl)cn1)CCC2  64.9%
